# Screening data (PubChem)
# GASC1 inh = inhibitors of GASC-1 (KDM4C) histone demethylase, primary screen, biochemical, single concentration HTS | Lysine-specific demethylase 4C (Homo sapiens), Q9H3R0 | GST-KDM4C 2-372, H3K9me3 peptide, LANCE TR-FRET | inhibition, % at 12.5 µM | 96,000 tested, 0.15% active | AID 720574, 2013;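 active means mean replicate inhibition above about 25%, with at least 55% of replicates also reaching it, limit read from the data, passing the limit was not always enough; inconclusive means only one of those two conditions met; inactive means neither condition met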
# Target sequence (Q9H3R0 2-372 limits assumed): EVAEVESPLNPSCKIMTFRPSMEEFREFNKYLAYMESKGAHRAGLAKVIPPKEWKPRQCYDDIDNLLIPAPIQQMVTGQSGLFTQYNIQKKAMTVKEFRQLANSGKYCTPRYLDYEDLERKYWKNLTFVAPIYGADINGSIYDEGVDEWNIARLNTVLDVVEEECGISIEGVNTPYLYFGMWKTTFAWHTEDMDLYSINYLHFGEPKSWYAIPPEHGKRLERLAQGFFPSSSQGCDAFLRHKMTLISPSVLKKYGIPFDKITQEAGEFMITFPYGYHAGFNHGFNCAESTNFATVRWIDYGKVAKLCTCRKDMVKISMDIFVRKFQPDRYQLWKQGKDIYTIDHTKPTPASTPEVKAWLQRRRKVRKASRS
#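 System – N-terminal GST-fused human GASC-1 (KDM4C) fragment, residues 2-372 · Input – enzyme final amount 10 nM · Technique – LANCE TR-FRET, Eu antibody, ULight-streptavidin, EDTA, ex 340 nm, em 618/671 nm · Medium – HEPES buffer, pH 7.5, plus ascorbate · Incubation – enzyme reaction 30 min, then detection 60 min, both room temperature · Reagent – H3K9me3 peptide with Fe(II)/2OG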
# Tcruzi prolif = T. cruzi intracellular proliferation inhibitors, primary screen, cell-based, beta-gal Tulahuen parasites, NIH3T3 host, luminescence; T. cruzi beta-gal in NIH3T3, GalScreen luminescence, 90 h; inhibition, % at 8.34 µM; 77,000 tested, 5.9% active;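 active means mean inhibition above about 93%, with at least 55% of replicates each passing it, limit read from the data, passing the limit was not always enough; inconclusive means only one of those two conditions holds; inactive means neither condition holds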
# IDH1 R132H inh = inhibitors of IDH1 R132H reductase, primary screen, biochemical, plate reader, single point; Isocitrate dehydrogenase [NADP] cytoplasmic (Homo sapiens), O75874; diaphorase/resazurin fluorescence, 60 min; inhibition, % at 10 µM; 70,000 tested, 0.18% active; AID 624101, 2012; in the data active means inhibition above about 34%; inconclusive means no clear call, values can overlap the other calls; inactive means below about 11%
# Pf Dd2 growth = P. falciparum Dd2 growth inhibitors, primary screen, SYBR Green fluorescence, single dose replicates. activity change, % at 10 µM. 94,000 tested, 2.3% active. 72 h; active compounds read low; in the data active means activity change below about -80%; inconclusive means no clear call, values can overlap the other calls
# Numbers stand for hits; n = inactive; u = inconclusive; x = not tested or not shown. Compounds with a hit are over-represented: about 5.8% of the library has one in this group of screens.
SMILES,GASC1 inh,Tcruzi prolif,IDH1 R132H inh,Pf Dd2 growth
C[C@H](CO)N1C[C@H](C)[C@H](CN(C)S(=O)(=O)c2cccs2)Oc2ncc(-c3cccc(F)c3)cc2C1=O,n,n,n,n
C[C@@H]1CCCCO[C@H](CN(C)C)[C@H](C)CN([C@H](C)CO)C(=O)c2cc(NC(=O)Nc3cccc4ccccc34)ccc2O1,n,n,n,-86
CCCNC(=O)N1CCC2(CC1)CN(Cc1cccc(F)c1)[C@H](CO)c1[nH]c3cc(OC)ccc3c12,n,x,x,-83
O=C(C1CCCC1)N1CC[C@@H]2[C@H]1c1cc(-c3cccc(F)c3)ccc1N[C@@H]2CO,n,x,x,-82
O=C(Nc1ccccc1)N1CCCCN2[C@@H](CO)[C@@H](c3ccc(C#CC4CC4)cc3)[C@@H]2C1,n,n,x,n
COc1ccc2c3c(n(C)c2c1)[C@H](CO)NCC31CCN(Cc2ccc(Cl)cc2)CC1,n,x,x,-91.0
COc1ccc(NC(=O)CSc2nc3c(c(C(F)(F)F)c2C#N)CCC3)c(OC)c1,x,x,n,x
C=CCN1C(=O)[C@]2(O[C@H](CCO)[C@@H]([Si](C)(C)c3ccc(OC)cc3)[C@@H]2C)c2cc(NC(=O)[C@H](C)O)ccc21,x,x,n,x
Cc1ccccc1S(=O)(=O)N(C)C[C@H]1OCc2ccccc2-c2ccccc2C(=O)N([C@H](C)CO)C[C@H]1C,n,n,n,-86
Cc1ccc(S(=O)(=O)N(C)C[C@@H]2Oc3cc(C#Cc4ccncc4)ccc3S(=O)(=O)N([C@@H](C)CO)C[C@@H]2C)cc1,n,n,n,-85
C[C@@H]1CN([C@H](C)CO)C(=O)c2cccc(NC(=O)C3CCCCC3)c2O[C@H]1CN(C)Cc1ccc(C(=O)Nc2ccccc2N)cc1,n,n,x,-86
C[C@H](CO)N1C[C@H](C)[C@@H](CN(C)Cc2ccncc2)Oc2cc(-c3ccncc3)ccc2S1(=O)=O,n,n,x,n
Cc1ccc(S(=O)(=O)N(C)C[C@@H]2OCCCC[C@@H](C)Oc3ccc(NC(=O)c4ccccc4)cc3C(=O)N([C@H](C)CO)C[C@@H]2C)cc1,n,n,x,n
C[C@H](CO)N1C[C@H](C)[C@@H](CN(C)Cc2ccc(C(F)(F)F)cc2)OCCCC[C@H](C)Oc2ccc(NC(=O)CCCN(C)C)cc2C1=O,n,n,x,n
COC(=O)c1cc(OC)c(OC)cc1NC(=O)COc1cc(Cl)c(Cl)cc1Cl,x,x,n,x
C[C@H]1CN([C@@H](C)CO)C(=O)c2c(c3ccccc3n2C)-c2ccccc2CO[C@@H]1CN(C)Cc1cccc(C(F)(F)F)c1,n,x,x,-81.6
COc1ccc2c3c(n(C)c2c1)[C@H](CO)N(C(=O)Nc1ccc(F)cc1)CC31CN(Cc2cccnc2)C1,n,x,x,-89
CC(C)NC(=O)Nc1ccc2c(c1)C(=O)N(C)[C@H]1CC[C@H](CC(=O)Nc3ccccc3)O[C@H]1CO2,n,n,x,-97.8
O=C(NCc1ccc(F)cc1)[C@@H]1[C@@H](CO)[C@@H]2Cn3c(cccc3=O)[C@H]1N2Cc1ccncc1,n,n,x,n
Cn1nnnc1SCC(=O)Nc1ccc2ccccc2c1,x,x,n,x
C[C@H]1CN([C@@H](C)CO)C(=O)c2cccc(NC(=O)CCCCCC(=O)Nc3ccccc3N)c2O[C@@H]1CN(C)S(=O)(=O)c1ccccc1,n,x,x,n
O=S(=O)(N[C@H]1CC[C@@H](CCn2cc(C3(O)CCCC3)nn2)O[C@@H]1CO)c1ccc(F)cc1,36,n,n,n
C[C@H](CO)N1C[C@H](C)[C@H](CN(C)C(=O)Nc2ccc(F)cc2)Oc2c(NC(=O)CCCCCC(=O)Nc3ccccc3N)cccc2C1=O,n,x,n,n
COc1ccc(-c2ccc([C@H]3[C@@H](CO)N4C(=O)CN(C(=O)NC(C)C)C[C@H]34)cc2)cc1,n,x,x,n
Cc1ccc2ccc(C(Nc3ccccn3)c3ccc(C(C)C)cc3)c(O)c2n1 (stereo not given),x,x,n,x
SMILES,GASC1 inh,Tcruzi prolif,IDH1 R132H inh,Pf Dd2 growth
C[C@@H]1CN([C@@H](C)CO)S(=O)(=O)c2ccc(-c3cccc(C#N)c3)cc2O[C@H]1CN(C)C(=O)c1ccccc1,n,n,n,n
Cc1ccc(S(=O)(=O)N(C)C[C@@H]2OCCCC[C@H](C)Oc3ccc(NC(=O)C4CCCCC4)cc3C(=O)N([C@H](C)CO)C[C@H]2C)cc1,n,n,x,-86
CCCNC(=O)N(C)C[C@@H]1Oc2cc(-c3cccnc3)ccc2S(=O)(=O)N([C@@H](C)CO)C[C@@H]1C,29.7,n,n,n
CCc1csc(N2[C@H](C#N)[C@H](c3ccc(-c4cccc(F)c4)cc3)[C@H]2CO)n1,n,n,x,n
C[C@@H]1CCCCO[C@@H](CN(C)Cc2ccc(C(F)(F)F)cc2)[C@H](C)CN([C@H](C)CO)C(=O)c2cc(NC(=O)CCCN(C)C)ccc2O1,n,n,n,-89
Cc1nc(N2[C@H](CO)[C@H](c3ccccc3)[C@H]2CNCC2CCCC2)sc1C,n,x,x,-90
COc1ccc([N+](=O)[O-])cc1NC(=O)CS(=O)(=O)Cc1ccccc1,x,x,n,x
COc1ccccc1-c1ccccc1[C@H]1[C@H](C#N)N(C(=O)C2CCC2)[C@H]1CO,n,x,x,-85
O=P(O)(C1Cc2ccccc2C1)C(O)c1ccco1 (stereo not given),x,x,n,x
COc1ccc(S(=O)(=O)N(C)C[C@@H]2Oc3c(NC(=O)CCCCCC(=O)Nc4ccccc4N)cccc3C(=O)N([C@@H](C)CO)C[C@H]2C)cc1,n,x,n,-83
CCCC#Cc1ccc2c(c1)O[C@H](CN(C)CC1CC1)[C@H](C)CN([C@H](C)CO)S2(=O)=O,n,n,n,n
COc1ccc2c3c([nH]c2c1)[C@H](CO)N(CC1CC1)CC31CN(C(=O)c2ccc(F)cc2)C1,n,x,x,n
Cc1ccc(S(=O)(=O)NCC(=O)Nc2ccccc2F)cc1,x,x,n,x
CO[C@@H]1CN(C)C(=O)c2ccc(NC(=O)c3ccc(-c4ccccc4)cc3)cc2OC[C@@H](C)NC[C@@H]1C,n,x,x,-86
COc1ccc(CN(C)C[C@H]2OCCCC[C@@H](C)Oc3ccc(NS(=O)(=O)c4ccc(OC)cc4)cc3C(=O)N([C@@H](C)CO)C[C@H]2C)cc1,n,n,n,n
COc1ccc(S(=O)(=O)N(C)C[C@@H]2Oc3c(NC(=O)CCCCCC(=O)Nc4ccccc4N)cccc3C(=O)N([C@H](C)CO)C[C@@H]2C)cc1,n,x,n,-85
C[C@H](CO)N1C[C@H](C)[C@@H](CN(C)C)Oc2cc(-c3cccc(C#N)c3)ccc2S1(=O)=O,n,n,n,n
C[C@@H]1CN([C@@H](C)CO)C(=O)c2cc(NC(=O)Nc3cccc4ccccc34)ccc2O[C@@H](C)CCCCO[C@@H]1CN(C)S(=O)(=O)c1ccc(F)cc1,n,n,n,-83
C[C@H](CO)N1C[C@H](C)[C@H](CN(C)Cc2ccc(F)cc2)Oc2cc(C#CCN(C)C)ccc2S1(=O)=O,42,n,n,n
Cc1noc(C)c1S(=O)(=O)Nc1ccc2c(c1)CC(=O)N([C@@H](C)CO)C[C@@H](C)[C@H](CN(C)Cc1ccc(Cl)c(Cl)c1)O2,n,n,n,n
C[C@@H]1CN([C@H](C)CO)C(=O)c2c(c3ccccc3n2C)-c2ccccc2CO[C@H]1CN(C)Cc1ccc(Cl)c(Cl)c1,n,x,x,-89
O=C(Nc1ccccc1F)N1CC(=O)N2[C@H](CO)[C@H](c3ccc(-c4ccccc4)cc3)[C@@H]2C1,n,x,x,n
O=C(NCC[C@@H]1CC[C@H](NS(=O)(=O)c2cccc(F)c2)[C@H](CO)O1)C1CCCC1,35.7,x,48.3,n
Cc1ccc(-c2ccc3c(c2)O[C@H](CN(C)C(=O)NC(C)C)[C@H](C)CN([C@@H](C)CO)S3(=O)=O)cc1,n,n,n,n
